What was measured:
[1] = target: T1, Bromodomain-containing protein 4 (Homo sapiens, UniProt O60885); assay: Binding affinity to N-terminal His6-tagged BRD4 bromodomain 1 (44 to 168 residues) (unknown origin) assessed as change in melting temperature at 20 uM measured after 1 hr by Sypro orange dye based differential scanning fluorimetry
Procedure, shortened: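 Ligand binding was read by differential scanning fluorimetry: a fluorescent dye reports protein core exposure during heat denaturation, and the value is the shift in protein denaturation temperature (ΔTm) with compound present.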

[2] = target: T1, Bromodomain-containing protein 4; assay: Inhibition of BRD4 (unknown origin) measured after 2 hrs by TR-FRET assay

SMILES	ΔTm [1] [°C]	IC50 [2] [µM]
Cc1noc(C)c1COc1ccccc1C(=O)NC(c1ccccc1)c1ccccc1	0.93	
CCC(C)C1NC(=O)N(CC(C)c2c(C)noc2C)C1=O (stereo not drawn)	2.12	
Cc1nnc2ccc(NCc3ccc(OC4CCCC4)nc3)nn12	1.89	
CC(Sc1nc(-c2cccs2)n[nH]1)C(=O)N1CCCc2ccccc21 (stereo not drawn)	1.78	
COc1ccc(-n2ccc(C(=O)Nc3cc(Cl)c(=O)n(C)c3)n2)cc1	1.08	
Cc1cc(C(=O)N(C)C(c2ccccc2)c2ccccn2)c2c(C)nn(C(C)(C)C)c2n1 (stereo not drawn)	1.49	
COCCCOc1cc(C)ccc1CNc1ccc2nnc(C)n2n1	1.56	
Cc1noc(C)c1CNC(=O)Nc1cccc(-c2ccc(Cl)c(Cl)c2)c1	1.56	
Cc1nnc2ccc(NCc3cn(-c4ccccc4)nc3C(C)C)nn12	2.66	11.7
CC(C(=O)Nc1ccc2nnc(C3CCC3)n2c1)n1cncn1 (stereo not drawn)	1.49	
CCn1c(SC(C(=O)NCc2cccnc2)C(C)C)nnc1-c1cccs1 (stereo not drawn)	1.6	8.81
Cc1noc(C)c1CSCC(=O)c1c(C)[nH]c2ccccc12	1.36	
COCCN(C)c1ccccc1CNc1ccc2nnc(C)n2n1	1.1	107

Next, values leading:

ΔTm [1] [°C]	IC50 [2] [µM]	SMILES
0.76	63.3	c1cnn(-c2ccc(CNc3ccc4nnc(C5CC5)n4n3)cc2)c1
1.86	19.5	Cc1noc(C)c1CC(=O)Nc1nc(-c2c(C)[nH]c3ccccc23)cs1
1.76		Cc1noc(C)c1NC(=O)N1CCCCC1c1ncc[nH]1 (stereo not drawn)
1.7		Cc1nnc2ccc(NC3CCCc4cc(OC(F)F)ccc43)nn12 (stereo not drawn)
1.9	23.9	Cc1nn(C)c(C)c1C1C(CNc2nccn3cnnc23)CC(=O)N1C (stereo not drawn)
1.82	160	Cc1nn(C2CCS(=O)(=O)C2)c(C)c1CN(C)C(=O)CC(c1ccccc1)c1ccccc1 (stereo not drawn)
1.26		COCCc1ccccc1NC(=O)NC(c1ccccc1)c1n[nH]c(C)n1 (stereo not drawn)
1.69		Cc1nnc2ccc(NCc3ccnc(OC4CCCC4)c3)nn12
1.6	33.2	Cc1n[nH]c(C)c1CNCc1c(C)nn(Cc2ccccc2)c1C
1.21		O=C(CCc1ncc(-c2ccc(Cl)cc2Cl)o1)NCCc1nnc2ccccn12
1.09		Cc1nn(CCO)c(C)c1CNC(c1ccccc1)c1nccn1C (stereo not drawn)
2.02		Cc1c(C2OCCC2NCc2cc(-c3cnn(C)c3)no2)cnn1C (stereo not drawn)
1.8		Cc1nnc2ccc(N(C)Cc3ccc([S+](C)[O-])cc3)nn12 (stereo not drawn)
1.72		Cc1nnc2ccc(N3CCN(C(=O)c4csc(-c5ccccc5F)n4)CC3)nn12
1.86		Cc1nnc2c(NCc3cnn(-c4ccc(Cl)cc4)c3)nccn12
2.82	24.9	Cc1cc(-c2cc(C(=O)NC3CCC(CO)CC3)c3c(C)noc3n2)c(C)o1 (stereo not drawn)

Source: ChEMBL document CHEMBL4480395, “Pros and cons of virtual screening based on public "Big Data": In silico mining for new bromodomain inhibitors” (Eur J Med Chem, 2019)
